According to ChEMBL document CHEMBL1121568, “A multifaceted approach to the study of the side-chain conformation in beta-lactamase-resistant penicillins” (J Med Chem, 1980):

target: T1, Beta-lactamase OXA-9 (Klebsiella aerogenes) (UniProt P0A3M4); experiment: Inhibition of beta-lactamase of Enterobacter aerogenes relative to oxacillin sulfoxide(=1)
T1 sequence (whole entry): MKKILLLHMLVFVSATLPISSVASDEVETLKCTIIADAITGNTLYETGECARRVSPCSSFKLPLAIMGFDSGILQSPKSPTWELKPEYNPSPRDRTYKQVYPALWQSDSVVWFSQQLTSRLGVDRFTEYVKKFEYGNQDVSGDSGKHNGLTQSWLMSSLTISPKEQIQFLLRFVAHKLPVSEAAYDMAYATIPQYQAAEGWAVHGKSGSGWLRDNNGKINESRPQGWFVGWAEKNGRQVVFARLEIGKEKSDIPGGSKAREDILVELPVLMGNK
Summary of the method: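 Partially purified Enterobacter aerogenes β-lactamase at constant concentration in pH 8.5 phosphate buffer, 25 °C, hydrolysing cephalothin (2.6 × 10^-4 M). Inhibitors tested at 3.4 × 10^-7 to 8.5 × 10^-5 M. Initial hydrolysis rates with (v_i) and without (v) inhibitor followed by absorbance at 260 nm and estimated graphically. Ratio v/v_i expressed relative to a reference compound.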

| Relative inhibition | SMILES |
| --- | --- |
| 5000 | Cc1onc(-c2ccccc2Cl)c1C(=O)N[C@@H]1C(=O)N2[C@@H]1SC(C)(C)[C@@H]2C(=O)O |
| 2 | COC(=O)[C@@H]1N2C(=O)[C@@H](NC(=O)c3c(OC)cccc3OC)[C@H]2SC1(C)C |
| 370 | Cc1onc(-c2ccccc2Cl)c1C(=O)N[C@@H]1C(=O)N2[C@@H]1[S+]([O-])C(C)(C)[C@@H]2C(=O)O (stereo partly specified) |
| 270 | COC(=O)[C@@H]1N2C(=O)[C@@H](NC(=O)c3c(-c4ccccc4Cl)noc3C)[C@H]2SC1(C)C |
| 1 | Cc1onc(-c2ccccc2)c1C(=O)N[C@@H]1C(=O)N2[C@@H]1[S+]([O-])C(C)(C)[C@@H]2C(=O)O (stereo partly specified) |
| 120 | COC(=O)[C@@H]1N2C(=O)[C@@H](NC(=O)c3c(-c4ccccc4)noc3C)[C@H]2SC1(C)C |
| 5000 | Cc1onc(-c2c(Cl)cccc2Cl)c1C(=O)N[C@@H]1C(=O)N2[C@@H]1SC(C)(C)[C@@H]2C(=O)O |
| 1500 | COC(=O)[C@@H]1N2C(=O)[C@@H](NC(=O)c3c(-c4c(Cl)cccc4Cl)noc3C)[C@H]2SC1(C)C |
| 50 | COc1cccc(OC)c1C(=O)N[C@@H]1C(=O)N2[C@@H]1SC(C)(C)[C@@H]2C(=O)O |
| 5000 | Cc1onc(-c2c(F)cccc2Cl)c1C(=O)N[C@@H]1C(=O)N2[C@@H]1SC(C)(C)[C@@H]2C(=O)O |

| SMILES | Relative inhibition |
| --- | --- |
| Cc1onc(-c2ccccc2)c1C(=O)N[C@@H]1C(=O)N2[C@@H]1SC(C)(C)[C@@H]2C(=O)O | 5000 |
